From ChEMBL document CHEMBL3297675, “Mahorones, highly brominated cyclopentenones from the red alga Asparagopsis taxiformis” (J Nat Prod, 2014)
≈ marks a conversion by molar mass, not a printed value. Calls of active or inactive are those of the source. The rule behind the calls is not given here.

Legend:
Pseudomonas aeruginosa = assay: Antibacterial activity against Pseudomonas aeruginosa by resazurin-based assay; format: functional
Acinetobacter baumannii = assay: Antibacterial activity against Acinetobacter baumannii by resazurin-based assay; format: functional
Aliivibrio fischeri = assay: Toxicity in Vibrio fischeri NRRL B-11177 assessed as reduction in bioluminescence after 15 mins by microtox assay; format: organism-based; settings: NRRL B-11177, 0.25 h
How it was run: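 Microtox assay with V. fischeri. Samples made up to 500 μg·mL−1 initial in artificial seawater containing 2% acetone, then tested at 45, 22.5, 11.25 and 5.625% of initial, in triplicate. Light loss read after 15 min exposure, γ = (I0/It) − 1. EC50 taken from log γ versus log concentration regression at γ = 1.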

Escherichia coli [1] = assay: Antibacterial activity against Escherichia coli 2884 by resazurin-based assay; format: functional
Escherichia coli [2] = assay: Antibacterial activity against Escherichia coli 5746 by resazurin-based assay; format: functional
How it was run: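 Liquid broth assay in Luria Broth, inoculum plus compound from 0.312 mM DMSO stock. Tested at 5 μM final in triplicate within one experiment. Overnight incubation at 37 °C. Growth read by turbidity or fluorescence, with viability scored using resazurin at 0.002% final.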

Staphylococcus aureus [3] = assay: Antibacterial activity against methicillin-resistant Staphylococcus aureus by resazurin-based assay; format: functional
How it was run: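 MRSA was grown in Luria Broth liquid culture with diluted inoculum, compound added from a DMSO stock. Plates were incubated overnight at 37 °C and scored for visible growth by turbidity or fluorescence, with resazurin as the viability read-out. Tests were run in triplicate within one experiment.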

Staphylococcus aureus [4] = assay: Antibacterial activity against methicillin-sensitive Staphylococcus aureus by resazurin-based assay; format: functional
Aspergillus fumigatus [5] = assay: Antifungal activity against Aspergillus fumigatus by resazurin-based assay; format: functional
How it was run: (§1)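 Liquid assay in modified RPMI medium: RPMI-1640, Yeast Nitrogen Base, 1.8% glucose, 40 mM HEPES pH 7.1. Compound added from 0.5 mM solution before inoculum. Tested at 5 μM final in triplicate. Amphotericin B curve (0.5−4 μg·mL−1) run as control. Incubated overnight at 37 °C, then viability scored with resazurin at 0.002% final.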

Aspergillus fumigatus [6] = assay: Antifungal activity against Aspergillus fumigatus by resazurin-based assay in presence of caspofungin enhancer; format: functional; how it was run: as §1
A549 = assay: Cytotoxicity against human A549 cells after 24 hrs by MTT assay; format: functional, cell-based
How it was run: (§2)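 MTT assay with cells seeded at 3 × 10^4 cells/well. Compound taken from 1 mM DMSO stock, diluted 1/200 into medium and left on cells 24 h at 37 °C, 5% CO2. MTT then added at 0.5 mg·mL−1 in phenol red-free MEM for 3 h. Formazan dissolved in DMSO and absorbance read at 570 nm.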

HepG2 = assay: Cytotoxicity against human HepG2 cells after 24 hrs by MTT assay; format: functional, cell-based; how it was run: as §2
HT-29 = assay: Cytotoxicity against human HT-29 cells after 24 hrs by MTT assay; format: functional, cell-based; how it was run: as §2
MCF7 = assay: Cytotoxicity against human MCF7 cells after 24 hrs by MTT assay; format: functional, cell-based; how it was run: as §2
[7] = Cytotoxicity against human Fa2N-4 cells assessed as growth inhibition at 5 uM after 24 hrs by MTT assay relative to control; format: cell-based; settings: read-out: GI
How it was run: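 Fa2N4 healthy liver cells seeded at 3 × 10^4 cells/well. Exposed to compound at 5 μM (1 mM DMSO stock diluted 1/200) for 24 h at 37 °C, 5% CO2. Then 0.5 mg·mL−1 MTT for 3 h, formazan dissolved in DMSO, absorbance at 570 nm. Growth inhibition expressed as percent.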

[8] = Cytotoxicity against human Fa2N-4 cells after 24 hrs by MTT assay; format: cell-based; settings: fa2n-4, 24 h; how it was run: as §2

Row | SMILES | MIC80 (Pseudomonas aeruginosa) | MIC80 (Acinetobacter baumannii) | MIC80 (Escherichia coli [1]) | MIC80 (Escherichia coli [2]) | MIC80 (Staphylococcus aureus [3]) | MIC80 (Staphylococcus aureus [4]) | also measured
1 | O=C(O)c1cn(C2CC2)c2cc(N3CCNCC3)c(F)cc2c1=O [CIPROFLOXACIN] | 1.5 µg/mL (≈ 4.53 µM) |  |  |  |  |  | 
2 | CO[C@H]1/C=C/O[C@@]2(C)Oc3c(C)c(O)c4c(O)c(c(/C=N/N5CCN(C)CC5)c(O)c4c3C2=O)NC(=O)/C(C)=C\C=C\[C@H](C)[C@H](O)[C@@H](C)[C@@H](O)[C@@H](C)[C@H](OC(C)=O)[C@@H]1C [RIFAMPIN] |  | 1 µg/mL (≈ 1.22 µM) |  |  |  |  | 
3 | O=C1C[C@](O)(C(Br)Br)C(Br)=C1Br | > 10 µg/mL | 8 µg/mL (≈ 18.7 µM) | > 32 µg/mL | 16 µg/mL (≈ 37.4 µM) | 16 µg/mL (≈ 37.4 µM) | > 32 µg/mL | EC50 (Aliivibrio fischeri): 0.07 µg/mL (≈ 0.164 µM); MIC80 (Aspergillus fumigatus [5]): > 32 µg/mL; MIC80 (Aspergillus fumigatus [6]): > 32 µg/mL; Activity (A549): inactive; Activity (HepG2): inactive; Activity (HT-29): inactive; Activity (MCF7): inactive; inhibition at 24 h, 5 µM [7]: 53%
4 | O=C1C(Br)=C(Br)[C@@](O)(C(Br)Br)[C@@H]1Br | > 10 µg/mL | 16 µg/mL (≈ 31.6 µM) | > 32 µg/mL | 32 µg/mL (≈ 63.2 µM) | 16 µg/mL (≈ 31.6 µM) | > 32 µg/mL | EC50 (Aliivibrio fischeri): 0.08 µg/mL (≈ 0.158 µM); MIC80 (Aspergillus fumigatus [5]): > 32 µg/mL; MIC80 (Aspergillus fumigatus [6]): > 32 µg/mL; Activity [8]: Non-toxic; Activity (A549): inactive; Activity (HepG2): inactive; Activity (HT-29): inactive; Activity (MCF7): inactive
5 | C[C@@H](O)[C@H]1C(=O)N2C(C(=O)O)=C(SCCNC=N)C[C@H]12 [IMIPENEM ANHYDROUS] |  |  |  |  | 8 µg/mL (≈ 26.7 µM) |  | 
6 | CC1(C)S[C@@H]2[C@H](NC(=O)Cc3ccccc3)C(=O)N2[C@H]1C(=O)O [PENICILLIN G] |  |  |  |  |  | 0.01 µg/mL (≈ 0.0299 µM) | 
7 | CO[C@@H]1[C@@H](OC(N)=O)[C@@H](O)[C@H](Oc2ccc3c(O)c(NC(=O)c4ccc(O)c(CC=C(C)C)c4)c(=O)oc3c2C)OC1(C)C [NOVOBIOCIN] |  |  | 0.3 µg/mL (≈ 0.49 µM) | 0.1 µg/mL (≈ 0.163 µM) |  |  | 
